# Laboratory results as given in ChEMBL document CHEMBL3244061, “Angiotensin II analogues. 12. Role of the aromatic ring of position 8 phenylalanine in pressor activity” (J Med Chem, 1979).
# Peptide text beside a SMILES is read from it.
# Organism: Rattus norvegicus
# Assay: Induction of pressor activity in nephrectomized, pentolinium-treated rat model relative to angiotensin 2
# Assay type: organism-based
# Settings: in vivo
# Procedure, shortened: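 Pressor activity was measured in male rats that were nephrectomized, treated with pentolinium and anesthetized with pentobarbital. Peptides were dissolved in normal saline containing 0.1% polyvinylpyrrolidone and kept in siliconized glass. Molarities of all solutions, including the angiotensin II standard, were set from peptide content determined by amino acid analysis of hydrolysates. Activity was expressed relative to angiotensin II.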
row,Compound,Activity
1,CC[C@H](C)[C@H](NC(=O)[C@H](Cc1ccc(O)cc1)NC(=O)[C@@H](NC(=O)[C@H](CCCNC(=N)N)NC(=O)[C@@H](N)CC(N)=O)C(C)C)C(=O)N[C@@H](Cc1cnc[nH]1)C(=O)N1CCC[C@H]1C(=O)N[C@@H](Cc1ccc(N)cc1)C(=O)O (HELM PEPTIDE1{N.R.V.Y.I.H.P.[Nc1ccc(C[C@H](N[*:1])C(=O)O)cc1]}$$$$V2.0),52.5%
2,H-NRVYIHPL-OH,1.2%
3,CC[C@H](C)[C@H](NC(=O)[C@H](Cc1ccc(O)cc1)NC(=O)[C@@H](NC(=O)[C@H](CCCN=C(N)N)NC(=O)[C@@H](N)CC(=O)O)C(C)C)C(=O)N[C@@H](Cc1c[nH]cn1)C(=O)N1CCC[C@H]1C(=O)N[C@@H](Cc1ccc(Br)cc1)C(=O)O,50%
4,CC[C@H](C)[C@H](NC(=O)[C@H](Cc1ccc(O)cc1)NC(=O)[C@@H](NC(=O)[C@H](CCCNC(=N)N)NC(=O)[C@@H](N)CC(=O)O)C(C)C)C(=O)N[C@@H](Cc1c[nH]cn1)C(=O)N1CCC[C@H]1C(=O)N[C@@H](CC1CCCCC1)C(=O)O,20%
5,CC[C@H](C)[C@H](NC(=O)[C@H](Cc1ccc(O)cc1)NC(=O)[C@@H](NC(=O)[C@H](CCCNC(=N)N)NC(=O)[C@@H](N)CC(N)=O)C(C)C)C(=O)N[C@@H](Cc1cnc[nH]1)C(=O)N1CCC[C@H]1C(=O)N[C@@H](Cc1ccc([N+](=O)[O-])cc1)C(=O)O (HELM PEPTIDE1{N.R.V.Y.I.H.P.[O=C(O)[C@H](Cc1ccc([N+](=O)[O-])cc1)N[*:1]]}$$$$V2.0),15%
6,CCCC[C@H](NC(=O)[C@@H]1CCCN1C(=O)[C@H](Cc1c[nH]cn1)NC(=O)[C@@H](NC(=O)[C@H](Cc1ccc(O)cc1)NC(=O)[C@@H](NC(=O)[C@H](CCCNC(=N)N)NC(=O)[C@@H](N)CC(=O)O)C(C)C)[C@@H](C)CC)C(=O)O,7.3%
7,CC[C@H](C)[C@H](NC(=O)[C@H](Cc1ccc(O)c(Cc2ccccc2)c1)NC(=O)[C@@H](NC(=O)[C@H](CCCNC(=N)N)NC(=O)[C@@H](N)CC(N)=O)C(C)C)C(=O)N[C@@H](Cc1cnc[nH]1)C(=O)N1CCC[C@H]1C(=O)N[C@@H](Cc1ccc([N+](=O)[O-])cc1)C(=O)O (HELM PEPTIDE1{N.R.V.[O=C([C@H](Cc1ccc(O)c(Cc2ccccc2)c1)N[*:1])[*:2]].I.H.P.[O=C(O)[C@H](Cc1ccc([N+](=O)[O-])cc1)N[*:1]]}$$$$V2.0),0.16%
8,CC[C@H](C)[C@H](NC(=O)[C@H](Cc1ccc(O)cc1)NC(=O)[C@@H](NC(=O)[C@H](CCCNC(=N)N)NC(=O)[C@@H](N)CC(=O)O)C(C)C)C(=O)N[C@@H](Cc1c[nH]cn1)C(=O)N1CCC[C@H]1C(=O)N[C@@H](Cc1ccc(F)cc1)C(=O)O,100%

# Continued, values first:
row,Activity,Compound
1,83%,H-DRVYIHPY-OH
2,100%,H-NRVYVHPF-OH [ANGIOTENSIN AMIDE]
3,0.1%,CC[C@H](C)[C@H](NC(=O)[C@H](Cc1ccc(O)cc1)NC(=O)[C@@H](NC(=O)[C@H](CCCNC(=N)N)NC(=O)[C@@H](N)CC(N)=O)C(C)C)C(=O)N[C@@H](Cc1cnc[nH]1)C(=O)N1CCC[C@H]1C(=O)NC1(C(=O)O)Cc2ccccc2C1 (HELM PEPTIDE1{N.R.V.Y.I.H.P.[O=C(O)C1(N[*:1])Cc2ccccc2C1]}$$$$V2.0)
4,11.5%,CCCCC[C@H](NC(=O)[C@@H]1CCCN1C(=O)[C@H](Cc1cnc[nH]1)NC(=O)[C@@H](NC(=O)[C@H](Cc1ccc(O)cc1)NC(=O)[C@@H](NC(=O)[C@H](CCCNC(=N)N)NC(=O)[C@@H](N)CC(N)=O)C(C)C)[C@@H](C)CC)C(=O)O (HELM PEPTIDE1{N.R.V.Y.I.H.P.[CCCCC[C@H](N[*:1])C(=O)O]}$$$$V2.0)
5,1.4%,CC[C@H](C)[C@H](NC(=O)[C@H](Cc1ccc(O)cc1)NC(=O)[C@@H](NC(=O)[C@@H](C)N)C(C)C)C(=O)N[C@@H](Cc1cnc[nH]1)C(=O)N1CCC[C@H]1C(=O)N[C@@H](CC(C)C)C(=O)O
6,2.5%,CC[C@H](C)[C@H](NC(=O)[C@H](Cc1ccc(O)cc1)NC(=O)[C@@H](NC(=O)[C@H](CCCNC(=N)N)NC(=O)CNC)C(C)C)C(=O)N[C@@H](Cc1cnc[nH]1)C(=O)N1CCC[C@H]1C(=O)N[C@@H](CC(C)C)C(=O)O (HELM PEPTIDE1{[Sar].R.V.Y.I.H.P.L}$$$$V2.0)
7,33%,CC[C@H](C)[C@H](NC(=O)[C@H](Cc1ccc(O)cc1)NC(=O)[C@@H](NC(=O)[C@H](CCCNC(=N)N)NC(=O)[C@@H](N)CC(=O)O)C(C)C)C(=O)N[C@@H](Cc1c[nH]cn1)C(=O)N1CCC[C@H]1C(=O)N[C@@H](Cc1ccc(OC)cc1)C(=O)O
8,7.3%,CCCC[C@H](NC(=O)[C@@H]1CCCN1C(=O)[C@H](Cc1cnc[nH]1)NC(=O)[C@@H](NC(=O)[C@H](Cc1ccc(O)cc1)NC(=O)[C@@H](NC(=O)[C@H](CCCNC(=N)N)NC(=O)[C@@H](N)CC(N)=O)C(C)C)[C@@H](C)CC)C(=O)O (HELM PEPTIDE1{N.R.V.Y.I.H.P.[Nle]}$$$$V2.0)
9,0.5%,H-DRVYIHPV-OH

# Organism: Rattus norvegicus
# Assay: Inhibition of angiotensin-2-induced pressor activity in rat assessed as duration of action
# Assay type: functional, organism-based
# Settings: not given
# Procedure, shortened: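 Antagonist was given to rats as a single 4000 pmol dose. Pressor responses to 20 pmol angiotensin II were then followed. Duration of action (T1/2) was taken as the time for the angiotensin II response to recover to one-half of its pretreatment level.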
row,Compound,T1/2
1,CC[C@H](C)[C@H](NC(=O)[C@H](Cc1ccc(O)cc1)NC(=O)[C@@H](NC(=O)[C@H](CCCNC(=N)N)NC(=O)CNC)C(C)C)C(=O)N[C@@H](Cc1cnc[nH]1)C(=O)N1CCC[C@H]1C(=O)N[C@@H](CC(C)C)C(=O)O (HELM PEPTIDE1{[Sar].R.V.Y.I.H.P.L}$$$$V2.0),45 min

# Organism: Rattus norvegicus
# Assay: Inhibition of 70 pmol angiotensin-2-induced pressor activity in rat at 1400 pmol/min co-infused with angiotensin-2 measured after 30 mins
# Assay type: functional
# Settings: not given
# Procedure, shortened: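 Antagonist and angiotensin II were coinjected at a 20:1 ratio (1400 pmol/70 pmol per minute) for 30 min. The percent reduction of the angiotensin II pressor effect was recorded. Recovery to one-half of the pretreatment level was followed after the infusion stopped.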
row,Compound,inhibition (INH)
1,CC[C@H](C)[C@H](NC(=O)[C@H](Cc1ccc(O)cc1)NC(=O)[C@@H](NC(=O)[C@H](CCCNC(=N)N)NC(=O)CNC)C(C)C)C(=O)N[C@@H](Cc1cnc[nH]1)C(=O)N1CCC[C@H]1C(=O)N[C@@H](CC(C)C)C(=O)O (HELM PEPTIDE1{[Sar].R.V.Y.I.H.P.L}$$$$V2.0),67%

# Organism: Rattus norvegicus
# Assay: Inhibition of 3 to 12 pmol angiotensin-2-induced pressor activity in rat at 400 pmol measured after 30 mins
# Assay type: functional
# Settings: not given
# Procedure, shortened: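 A single 400 pmol injection of antagonist was given. Pressor responses to single angiotensin II doses of 3, 6 and 12 pmol were then tracked. Duration (T1/2) was taken as the time for the responses to return to one-half of the pretreatment level.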
row,Compound,inhibition (INH)
1,CC[C@H](C)[C@H](NC(=O)[C@H](Cc1ccc(O)cc1)NC(=O)[C@@H](NC(=O)[C@H](CCCNC(=N)N)NC(=O)CNC)C(C)C)C(=O)N[C@@H](Cc1cnc[nH]1)C(=O)N1CCC[C@H]1C(=O)N[C@@H](CC(C)C)C(=O)O (HELM PEPTIDE1{[Sar].R.V.Y.I.H.P.L}$$$$V2.0),50%
